In ChEMBL document CHEMBL2331435, “Structure-activity relationship study of vitamin k derivatives yields highly potent neuroprotective agents” (J Med Chem, 2013):
Calls of active or inactive are those of the source. No cut-off for these calls is given here.

system: Mus musculus; test: Toxicity in BALB/cByJ mouse assessed as outward signs of pain at 50 mg/kg, ip daily for 3 weeks measured 2 hrs after final injection; format: organism-based; parameters: dose 50 mg/kg, route intraperitoneal; settings: in vivo

SMILES	Activity
O=C1C=C(NCc2ccccc2)C(=O)c2ccccc21	Non-toxic

target: Dynamin-1-like protein (Mus musculus) (UniProt Q8K1M6); test: Inhibition of glutamate-induced decrease in DRP1 phosphorylation at serine 637 in mouse HT22 cells at 500 nM after 16 hrs by Western blotting analysis; format: cell-based; settings: HT-22
Sequence (Q8K1M6 whole entry): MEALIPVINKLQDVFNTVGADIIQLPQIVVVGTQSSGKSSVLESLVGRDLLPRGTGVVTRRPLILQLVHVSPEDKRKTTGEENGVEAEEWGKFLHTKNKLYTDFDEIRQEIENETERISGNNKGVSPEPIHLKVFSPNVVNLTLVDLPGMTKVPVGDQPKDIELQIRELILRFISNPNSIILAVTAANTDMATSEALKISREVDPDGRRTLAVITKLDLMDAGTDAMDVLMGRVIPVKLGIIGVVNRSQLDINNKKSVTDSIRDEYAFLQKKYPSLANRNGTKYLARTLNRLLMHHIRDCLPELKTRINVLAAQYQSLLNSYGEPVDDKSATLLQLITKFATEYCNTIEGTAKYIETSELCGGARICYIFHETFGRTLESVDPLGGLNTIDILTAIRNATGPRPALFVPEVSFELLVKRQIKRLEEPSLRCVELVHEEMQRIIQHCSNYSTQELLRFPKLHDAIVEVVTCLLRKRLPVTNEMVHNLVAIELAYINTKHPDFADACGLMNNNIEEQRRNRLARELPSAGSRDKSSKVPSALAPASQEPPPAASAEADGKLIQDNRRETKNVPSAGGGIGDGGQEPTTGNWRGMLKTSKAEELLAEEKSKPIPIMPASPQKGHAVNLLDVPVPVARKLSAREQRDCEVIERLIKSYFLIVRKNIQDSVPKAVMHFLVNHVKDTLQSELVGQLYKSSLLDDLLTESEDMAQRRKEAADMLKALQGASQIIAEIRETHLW
Outline: (§1)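 HT22 cells were treated with 10 mM glutamate plus compound for 16 h, harvested, and lysed in low-salt buffer (50 mM Tris-HCl pH 7.4, 150 mM NaCl, 10% glycerol, Triton X-100, protease/phosphatase inhibitors) for 30 min with a brief sonication. Lysates were run on 4–12% gels and immunoblotted for phospho-Drp1 Ser637, total Drp1, PGAM5, actin and α-tubulin, then analyzed by densitometry.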

SMILES	inhibition
CC(C)=CCC/C(C)=C/CC/C(C)=C/CC/C(C)=C/CC1=C(C)C(=O)c2ccccc2C1=O [MENATETRENONE]	Active

system: not listed separately; test: Therapeutic index, ratio of cytotoxic TC50 for mouse HT22 cells to neuroprotective PD50 for mouse HT22 cells; format: cell-based, HT-22; settings: read-out: TI

SMILES	selectivity ratio
CC1=CC(=O)c2ccccc2C1=O [MENADIONE]	24
O=C1C=CC(=O)c2ccccc21 [NAPHTHOQUINONE]	12
O=C1C=C(NC2CCCC2)C(=O)c2ccccc21	108
C#CCNC1=CC(=O)c2ccccc2C1=O	442
CC1=C(C)C(=O)c2ccccc2C1=O	254
Cc1ccc(CNC2=CC(=O)c3ccccc3C2=O)cc1	> 1520
O=C1C=C(NCc2ccccc2)C(=O)c2ccccc21	> 1140

system: Radical scavenging activity; test: Antioxidant activity assessed as DPPH free radical scavenging activity at 20 uM; format: functional; settings: not given
Outline: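 Test agents at 20 μM final, added to 100 μM DPPH in methanol; absorbance at 517 nm monitored immediately for 10 min. Trolox and ascorbic acid served as positive controls, and the rate of absorbance loss was taken as antioxidant potency.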

SMILES	Activity
CC(C)=CCC/C(C)=C/CC/C(C)=C/CC/C(C)=C/CC1=C(C)C(=O)c2ccccc2C1=O [MENATETRENONE]	inactive
O=C1C=C(NCc2ccccc2)C(=O)c2ccccc21	inactive

system: Mus musculus; test: Toxicity in BALB/cByJ mouse assessed as outward signs of distress at 50 mg/kg, ip daily for 3 weeks measured 2 hrs after final injection; format: organism-based; parameters: dose 50 mg/kg, route intraperitoneal; settings: in vivo

SMILES	Activity
O=C1C=C(NCc2ccccc2)C(=O)c2ccccc21	Non-toxic

target: T1, Serine/threonine-protein phosphatase PGAM5, mitochondrial (Mus musculus) (UniProt Q8BX10); test: Inhibition of glutamate-induced increase in lower band of PGAM5 in mouse HT22 cells at 125 nM after 16 hrs by Western blotting analysis; format: cell-based; settings: HT-22; outline: as §1
T1 sequence (whole entry): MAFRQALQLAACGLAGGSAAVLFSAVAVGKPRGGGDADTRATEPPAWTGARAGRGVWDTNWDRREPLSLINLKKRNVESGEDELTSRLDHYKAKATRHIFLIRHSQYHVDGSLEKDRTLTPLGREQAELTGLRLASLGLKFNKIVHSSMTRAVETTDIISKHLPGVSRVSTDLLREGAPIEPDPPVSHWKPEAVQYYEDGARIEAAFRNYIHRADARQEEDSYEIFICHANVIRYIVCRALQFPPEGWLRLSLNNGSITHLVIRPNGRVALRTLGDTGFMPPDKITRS

SMILES	inhibition
O=C1C=C(NCc2ccccc2)C(=O)c2ccccc21	Active

system: HT-22; test: Antioxidant activity in mouse HT22 cells assessed as reduction in glutamate-induced upregulation of HO1 gene expression at 250 nM after 16 hrs by qRT-PCR analysis relative to glutamate-treated control; format: functional, cell-based; settings: not given
Outline: (§2)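 HT22 cells were seeded at 3.0 × 10^5 per well and cultured overnight, then treated with or without 10 mM glutamate plus compound (DMSO stock) for 16 h. Cells were trypsinized and washed in cold Ca/Mg-free HBSS. HO-1 and NQO-1 mRNA were measured by qRT-PCR with β2-microglobulin as reference gene, and fold change was calculated by the Livak method.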

SMILES	Activity
CC(C)=CCC/C(C)=C/CC/C(C)=C/CC/C(C)=C/CC1=C(C)C(=O)c2ccccc2C1=O [MENATETRENONE]	Active
O=C1C=C(NCc2ccccc2)C(=O)c2ccccc21	Active

system: HT-22; test: Antioxidant activity in mouse HT22 cells assessed as upregulation of NQO1 gene expression at 250 nM after 16 hrs by qRT-PCR analysis in the absence of glutamate; format: functional, cell-based; settings: not given; outline: as §2

SMILES	Activity
CC(C)=CCC/C(C)=C/CC/C(C)=C/CC/C(C)=C/CC1=C(C)C(=O)c2ccccc2C1=O [MENATETRENONE]	inactive
O=C1C=C(NCc2ccccc2)C(=O)c2ccccc21	inactive

system: HT-22; test: Neuroprotective activity in mouse HT22 cells assessed as prevention from tBuOOH-induced oxidative cell death after 3 hrs by MTS assay; format: functional, cell-based; settings: not given
Outline: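 HT22 cells were seeded at 5.0 × 10^3 per well and cultured overnight, then exposed to 50 μM t-BuOOH (final) plus compound for 3 h. Medium was removed, cells were washed with HBSS and returned to normal medium. MTS was added 24 h after initial treatment, absorbance was read at 490 nm after 2 h, and viability was expressed as percent of untreated cells.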

SMILES	Activity
CC(C)=CCC/C(C)=C/CC/C(C)=C/CC/C(C)=C/CC1=C(C)C(=O)c2ccccc2C1=O [MENATETRENONE]	Active
O=C1C=C(NCc2ccccc2)C(=O)c2ccccc21	Active

target: Dynamin-1-like protein (Mus musculus) (UniProt Q8K1M6); test: Inhibition of glutamate-induced decrease in DRP1 phosphorylation at serine 637 in mouse HT22 cells at 125 nM after 16 hrs by Western blotting analysis; format: cell-based; settings: HT-22; outline: as §1

SMILES	inhibition
O=C1C=C(NCc2ccccc2)C(=O)c2ccccc21	Active

system: HT-22; test: Neuroprotective activity in mouse HT22 cells assessed as reduction of glutamate-induced mitochondrial fragmentation at 250 nM after 8 hrs by Mitotracker DR staining-based fluorescence microscopic analysis; format: functional, cell-based; settings: not given
Outline: (§3)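 HT22 cells were given 10 mM glutamate plus compound for 8 h, then co-stained with MitoSOX Red (5 μM final) and Mitotracker Deep Red (10 nM final) for 20 min. Cells were washed twice with HBSS and imaged live by fluorescence microscopy in HBSS.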

SMILES	Activity
CC(C)=CCC/C(C)=C/CC/C(C)=C/CC/C(C)=C/CC1=C(C)C(=O)c2ccccc2C1=O [MENATETRENONE]	Active
O=C1C=C(NCc2ccccc2)C(=O)c2ccccc21	Active

system: HT-22; test: Antioxidant activity in mouse HT22 cells assessed as upregulation of NQO1 protein expression 8 hrs by Western blotting analysis; format: functional, cell-based; settings: not given

SMILES	Activity
CC(C)=CCC/C(C)=C/CC/C(C)=C/CC/C(C)=C/CC1=C(C)C(=O)c2ccccc2C1=O [MENATETRENONE]	inactive
O=C1C=C(NCc2ccccc2)C(=O)c2ccccc21	inactive

system: not listed separately; test: Neurotoxicity in mouse HT22 cells assessed as cell viability after 24 hrs by MTS assay; format: toxicity, cell-based, HT-22; settings: read-out: TC50
Outline: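 HT22 cells were seeded at 5.0 × 10^3 per well, cultured overnight, and treated with a range of compound concentrations without glutamate for 24 h. MTS was added for 2 h and absorbance read at 490 nm. Viability was expressed as percent of untreated cells, and TC50 was fit from titration curves (7- or 12-point, n = 3–4).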

SMILES	CC50 at 24 h
CC1=CC(=O)c2ccccc2C1=O [MENADIONE]	19 µM
O=C1C=CC(=O)c2ccccc21 [NAPHTHOQUINONE]	19 µM
O=C1C=C(NC2CCCC2)C(=O)c2ccccc21	44 µM
C#CCNC1=CC(=O)c2ccccc2C1=O	53 µM
CC1=C(C)C(=O)c2ccccc2C1=O	30 µM
Cc1ccc(CNC2=CC(=O)c3ccccc3C2=O)cc1	> 100 µM
CC(C)=CCC/C(C)=C/CC/C(C)=C/CC/C(C)=C/CC1=C(C)C(=O)c2ccccc2C1=O [MENATETRENONE]	> 100 µM
O=C1C=C(NCc2ccccc2)C(=O)c2ccccc21	> 100 µM

target: T1, Serine/threonine-protein phosphatase PGAM5, mitochondrial (Mus musculus); test: Inhibition of glutamate-induced increase in lower band of PGAM5 in mouse HT22 cells at 500 nM after 16 hrs by Western blotting analysis; format: cell-based; settings: HT-22; outline: as §1

SMILES	inhibition
CC(C)=CCC/C(C)=C/CC/C(C)=C/CC/C(C)=C/CC1=C(C)C(=O)c2ccccc2C1=O [MENATETRENONE]	Active

system: HT-22; test: Antioxidant activity in mouse HT22 cells assessed as prevention of glutamate-induced intracellular accumulation of free radicals at 250 nM after 8 hrs by spectrofluorometric analysis; format: functional, cell-based; settings: not given
Outline: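 HT22 cells were seeded at 5.0 × 10^3 per well and cultured overnight, then given 10 mM glutamate plus compound for 8 h. Rho123 was added at 5 μM final for 20 min, cells were washed twice with HBSS, and oxidized Rho123 fluorescence was read at 500 nm excitation and 536 nm emission.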

SMILES	Activity
CC(C)=CCC/C(C)=C/CC/C(C)=C/CC/C(C)=C/CC1=C(C)C(=O)c2ccccc2C1=O [MENATETRENONE]	Active
O=C1C=C(NCc2ccccc2)C(=O)c2ccccc21	Active

system: Mus musculus; test: Toxicity in BALB/cByJ mouse assessed as weight loss at 50 mg/kg, ip daily for 3 weeks measured 2 hrs after final injection; format: organism-based; parameters: dose 50 mg/kg, route intraperitoneal; settings: in vivo

SMILES	Activity
O=C1C=C(NCc2ccccc2)C(=O)c2ccccc21	Non-toxic

system: HT-22; test: Neuroprotective activity in mouse HT22 cells assessed as reduction of glutamate-induced mitochondrial superoxide generation at 250 nM after 8 hrs by MitoSOX RED staining-based fluorescence microscopic analysis; format: functional, cell-based; settings: not given; outline: as §3

SMILES	Activity
CC(C)=CCC/C(C)=C/CC/C(C)=C/CC/C(C)=C/CC1=C(C)C(=O)c2ccccc2C1=O [MENATETRENONE]	Active
O=C1C=C(NCc2ccccc2)C(=O)c2ccccc21	Active

system: HT-22; test: Antioxidant activity in mouse HT22 cells assessed as upregulation of HO1 protein expression 8 hrs by Western blotting analysis; format: functional, cell-based; settings: not given

SMILES	Activity
CC(C)=CCC/C(C)=C/CC/C(C)=C/CC/C(C)=C/CC1=C(C)C(=O)c2ccccc2C1=O [MENATETRENONE]	inactive
O=C1C=C(NCc2ccccc2)C(=O)c2ccccc21	inactive

system: HT-22; test: Antioxidant activity in mouse HT22 cells assessed as upregulation of HO1 gene expression at 250 nM after 16 hrs by qRT-PCR analysis in the absence of glutamate; format: functional, cell-based; settings: not given; outline: as §2

SMILES	Activity
CC(C)=CCC/C(C)=C/CC/C(C)=C/CC/C(C)=C/CC1=C(C)C(=O)c2ccccc2C1=O [MENATETRENONE]	inactive
O=C1C=C(NCc2ccccc2)C(=O)c2ccccc21	inactive

system: HT-22; test: Antioxidant activity in mouse HT22 cells assessed as reduction in glutamate-induced upregulation of NQO1 gene expression at 250 nM after 16 hrs by qRT-PCR analysis relative to glutamate-treated control; format: functional, cell-based; settings: not given; outline: as §2

SMILES	Activity
CC(C)=CCC/C(C)=C/CC/C(C)=C/CC/C(C)=C/CC1=C(C)C(=O)c2ccccc2C1=O [MENATETRENONE]	inactive
O=C1C=C(NCc2ccccc2)C(=O)c2ccccc21	inactive

system: Mus musculus; test: Toxicity in BALB/cByJ mouse assessed as biochemical parameters at 50 mg/kg, ip daily for 3 weeks measured 2 hrs after final injection; format: organism-based; parameters: dose 50 mg/kg, route intraperitoneal; settings: in vivo

SMILES	Activity
O=C1C=C(NCc2ccccc2)C(=O)c2ccccc21	Non-toxic

system: HT-22; test: Neuroprotective activity in mouse HT22 cells assessed as prevention from glutamate-induced oxidative cell death by MTS assay; format: functional; settings: not given
Outline: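 HT22 cells grown in high-glucose DMEM with 10% FBS and antibiotic-antimycotic at 37°C, 5% CO2. Seeded at 5.0 × 10^3 cells/well overnight, then given 10 mM glutamate (final) plus compound from DMSO stock. MTS added 24 h after treatment, 2 h at 37°C, A490 read. Viability taken as % of untreated cells. PC50 from 12-point titrations; experiments repeated at least four times.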

SMILES	PD50
CC1=CC(=O)c2ccccc2C1=O [MENADIONE]	797 nM
C#CCNC1=CC(=O)c2ccccc2C1=O	120 nM
Cc1ccc(CNC2=CC(=O)c3ccccc3C2=O)cc1	66 nM
CC(C)=CCC/C(C)=C/CC/C(C)=C/CC/C(C)=C/CC1=C(C)C(=O)c2ccccc2C1=O [MENATETRENONE]	432 nM
O=C1C=C(NCc2ccccc2)C(=O)c2ccccc21	88 nM

system: HT-22; test: Antioxidant activity in mouse HT22 cells assessed as reduction in glutamate-induced upregulation of HO1 gene expression at 250 nM after 16 hrs by qRT-PCR analysis relative to untreated control; format: functional, cell-based; settings: not given; outline: as §2

SMILES	Activity
CC(C)=CCC/C(C)=C/CC/C(C)=C/CC/C(C)=C/CC1=C(C)C(=O)c2ccccc2C1=O [MENATETRENONE]	inactive
O=C1C=C(NCc2ccccc2)C(=O)c2ccccc21	inactive
